From ChEMBL document CHEMBL4196180, “Semisynthesis of ω-Hydroxyalkylcarbonate Derivatives of Hydroxytyrosol as Antitrypanosome Agents” (J Nat Prod, 2018) come the findings set out here.

The subject of data set [1] is Trypanosoma brucei brucei. The data set can be described thus: Anti-parasitic activity against Trypanosoma brucei brucei 427 infected in human MRC5 cells assessed as reduction in parasite proliferation after 72 hrs by Alamar blue assay. It is filed as functional, organism-based. The conditions noted are these: Trypanosoma brucei, 427, 72 h; in the assay text read “bloodstream forms” for “infected in human MRC5 cells”. An outline of the steps: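 Bloodstream-form T. brucei brucei single-marker S427 (S16), grown in HMI-9 with 10% hiFBS at 37 °C, 5% CO2. Parasites seeded at 1 × 10^4 BSF/mL with increasing compound concentrations for 72 h at 37 °C, 5% CO2. Proliferation read by alamarBlue fluorescence (ex 550/em 590 nm); IC50 = 50% inhibition of parasite growth.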

Data set [2] relates to Trypanosoma brucei brucei. The data set can be described thus: Potency index, ratio of hydroxytyrosol IC50 to compound IC50 for Trypanosoma brucei brucei 427 […]. It is filed as functional. An outline of the steps:
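Activity gain calculated as IC50 of hydroxytyrosol against bloodstream-form T. brucei divided by IC50 of the derivative. Both come from the 72 h alamarBlue assay.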

A further data set concerns MRC5. The data set can be described thus: Cytotoxicity against human MRC5 cells assessed as inhibition of cell growth after 72 hrs by MTT assay. It is filed as cell-based. To be noted: MRC5, 72 h. An outline of the steps: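 MRC-5 lung fibroblasts kept in low-glucose DMEM with 10% hiFBS and penicillin/streptomycin at 37 °C, 5% CO2, 100% humidity. Cells trypsinized (0.25%), seeded at 5000 cells/well with increasing compound concentrations, incubated 72 h at 37 °C. MTT colorimetric read-out; IC50 = concentration inhibiting growth 50% vs untreated cells.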
For orientation: Formazan colour is commonly taken as a measure of viable cells.

Data set [3] is described as follows: Selectivity index, ratio of IC50 for MRC5 cells to IC50 for Trypanosoma brucei brucei 427 […]. It is filed as toxicity, cell-based. To be noted: read-out: Ratio IC50.
In data set [4] the test system is Trypanosoma brucei brucei. The data set can be described thus: Anti-parasitic activity against Trypanosoma brucei brucei 427 bloodstream forms assessed as reduction in parasite proliferation after 72 hrs by Alamar blue assay. To be noted: Trypanosoma brucei, 427, 72 h. Background: The colour change of resazurin is a common sign of viable cells or microbes.

The IC50 is the concentration that gives 50% inhibition. As for `O=C(OCCCCOC(=O)OCCc1ccc(OCc2ccccc2)c(OCc2ccccc2)c1)OCCc1ccc(OCc2ccccc2)c(OCc2ccccc2)c1`, the IC50 in data set [1] is greater than 10 µM.

With `O=C(OCCCCCCOC(=O)OCCc1ccc(OCc2ccccc2)c(OCc2ccccc2)c1)OCCc1ccc(OCc2ccccc2)c(OCc2ccccc2)c1`, the IC50 in data set [1] turned out to be 8.1 µM. The “Ratio IC50” value in data set [2] worked out at 5.9.

With `O=C(OCCCCCCO)OCCc1ccc(O)c(O)c1`, the IC50 in data set [1] is 4.1 µM; in the data set on MRC5 it was greater than 50 µM. Also, in data set [3], the selectivity ratio is greater than 12. The “Ratio IC50” value in data set [2] came to 11.6.

As for `O=C(OCCCCOC(=O)OCCc1ccc(O)c(O)c1)OCCc1ccc(O)c(O)c1`, the values for the IC50 (in data set [1]; in the data set on MRC5) were 4 µM and greater than 50 µM, respectively. The selectivity ratio in data set [3] is greater than 13. Besides, the “Ratio IC50” value in data set [2] turned out to be 12.

As for `CCCCCCCCCCCCOC(=O)OCCc1ccc(O)c(O)c1`, the results for the IC50 (in data set [1]; with MRC5) were 1.1 µM and 12.4 µM, respectively. In addition, in data set [3], the selectivity ratio is 12. Further, the “Ratio IC50” value in data set [2] is 44.4.

As to `O=C(OCCCCCCCCO)OCCc1ccc(OCc2ccccc2)c(OCc2ccccc2)c1`, the “Ratio IC50” value in data set [2] is on record as 8.3. In addition, the half-inhibitory concentration (IC50) in data set [4] turned out to be 5.7 µM.

For the compound `CCCCCCOC(=O)OCCc1ccc(OCc2ccccc2)c(OCc2ccccc2)c1`, the IC50 in data set [1] is greater than 10 µM.

With `O=C(OCCOC(=O)OCCc1ccc(OCc2ccccc2)c(OCc2ccccc2)c1)OCCc1ccc(OCc2ccccc2)c(OCc2ccccc2)c1`, in data set [2], the “Ratio IC50” value stood at 8.4. Further, the IC50 in data set [4] was determined as 5.7 µM.

Consider `CCCCCCOC(=O)OCCc1ccc(O)c(O)c1`, for which the IC50 is 0.2 µM in data set [1] and 11.2 µM in the data set on MRC5. Besides, the selectivity ratio in data set [3] was 62. The “Ratio IC50” value in data set [2] was determined as 263.9.

Consider `O=C(OCCO)OCCc1ccc(O)c(O)c1`, for which, in data set [1], the IC50 worked out at 6.4 µM. Also, the “Ratio IC50” value in data set [2] is on record as 7.4.

As for `O=C(OCCCCCCCCO)OCCc1ccc(O)c(O)c1`, the IC50 was greater than 50 µM in the data set on MRC5 and 1.5 µM in data set [4]. Moreover, the selectivity ratio in data set [3] is greater than 35. The “Ratio IC50” value in data set [2] is 32.8.

`O=C(OCCc1ccc(O)c(O)c1)OCCc1ccc(O)c(O)c1`: the values for the IC50 (in data set [1]; with MRC5) were 1.3 µM and greater than 50 µM, respectively. For the same compound, the selectivity ratio in data set [3] was greater than 39. Besides, the “Ratio IC50” value in data set [2] is 37.1.

On to `CCCCCCCCCCCCCCCCOC(=O)OCCc1ccc(O)c(O)c1`, for which the IC50 in data set [1] worked out at 6.2 µM. Also, the “Ratio IC50” value in data set [2] stood at 7.7.

As for `O=C(OCCCCO)OCCc1ccc(OCc2ccccc2)c(OCc2ccccc2)c1`, the IC50 in data set [1] is greater than 10 µM.

As for `O=C(OCCCCCCOC(=O)OCCc1ccc(O)c(O)c1)OCCc1ccc(O)c(O)c1`, the figures for the IC50 (in data set [1]; with MRC5) were 2.1 µM and greater than 50 µM, respectively. The selectivity ratio in data set [3] was greater than 24. Also, in data set [2], the “Ratio IC50” value amounted to 22.6.

As to `O=C(OCCCCCCO)OCCc1ccc(OCc2ccccc2)c(OCc2ccccc2)c1`, the IC50 was 4.1 µM in data set [1] and greater than 50 µM in the data set with MRC5. Moreover, the selectivity ratio in data set [3] was greater than 12. Also, the “Ratio IC50” value in data set [2] is recorded as 11.6.

Turning to `CCCCCCCCCCCCOC(=O)OCCc1ccc(OCc2ccccc2)c(OCc2ccccc2)c1`, the IC50 in data set [1] is greater than 10 µM.

Turning to `O=C(OCCCCO)OCCc1ccc(O)c(O)c1`, in data set [1], the IC50 is greater than 10 µM.

With `O=C(OCCc1ccc(OCc2ccccc2)c(OCc2ccccc2)c1)OCCc1ccc(OCc2ccccc2)c(OCc2ccccc2)c1`, the IC50 in data set [1] is greater than 10 µM.

As for `CCCCCCCCOC(=O)OCCc1ccc(O)c(O)c1`, the IC50 worked out at 37.9 µM with MRC5 and 0.5 µM in data set [4]. Besides, in data set [3], the selectivity ratio turned out to be 72. For the same compound, in data set [2], the “Ratio IC50” value worked out at 89.6.

Turning to `O=C(OCCCCCCCCOC(=O)OCCc1ccc(OCc2ccccc2)c(OCc2ccccc2)c1)OCCc1ccc(OCc2ccccc2)c(OCc2ccccc2)c1`, the 50% inhibitory concentration (IC50) in data set [1] was 6.2 µM. The “Ratio IC50” value in data set [2] is reported as 7.7.

On to `CCOC(=O)OCCc1ccc(O)c(O)c1`, for which the IC50 in data set [1] came to 1.4 µM; in the data set on MRC5, 34.5 µM. In data set [3], the selectivity ratio was 25. For the same compound, in data set [2], the “Ratio IC50” value stood at 33.7.

Turning to `CCCCCCCCCCCCCCOC(=O)OCCc1ccc(O)c(O)c1`, the IC50 was 1.4 µM in data set [1] and 9.1 µM with MRC5. For the same compound, in data set [3], the selectivity ratio was found to be 6. In addition, the “Ratio IC50” value in data set [2] is 33.2.

As to `O=C(OCCO)OCCc1ccc(OCc2ccccc2)c(OCc2ccccc2)c1`, the IC50 in data set [1] is 9.4 µM. Further, the “Ratio IC50” value in data set [2] came to 5.

As to `O=C(OCCCCCCCCOC(=O)OCCc1ccc(O)c(O)c1)OCCc1ccc(O)c(O)c1`, the IC50 is 1 µM in data set [1] and greater than 50 µM in the data set with MRC5. In addition, in data set [3], the selectivity ratio is greater than 50. Besides, the “Ratio IC50” value in data set [2] is given as 47.5.

As for `O=C(OCCOC(=O)OCCc1ccc(O)c(O)c1)OCCc1ccc(O)c(O)c1`, the figures for the IC50 (in data set [1]; with MRC5) were 3.8 µM and greater than 50 µM, respectively. In addition, in data set [3], the selectivity ratio was greater than 13. Besides, the “Ratio IC50” value in data set [2] stood at 12.6.

For `CCCCOC(=O)OCCc1ccc(O)c(O)c1`, in data set [1], the IC50 worked out at 7.2 µM. In data set [2], the “Ratio IC50” value was found to be 6.6.
